Measured values from PMC3040319 (Pharmaceutical Research, 2010).
Like-named read-outs stand apart in the source and are kept apart here.

Columns and labels:
mouse Oct1 = molecular target: T1, mouse Oct1 (Mus musculus, UniProt O08966); test: Cellular accumulation of platinum in HEK-mOct1 cells; assay type: in vitro ADME; conditions: 10 μM, 1 h
T1 sequence (O08966 1-556): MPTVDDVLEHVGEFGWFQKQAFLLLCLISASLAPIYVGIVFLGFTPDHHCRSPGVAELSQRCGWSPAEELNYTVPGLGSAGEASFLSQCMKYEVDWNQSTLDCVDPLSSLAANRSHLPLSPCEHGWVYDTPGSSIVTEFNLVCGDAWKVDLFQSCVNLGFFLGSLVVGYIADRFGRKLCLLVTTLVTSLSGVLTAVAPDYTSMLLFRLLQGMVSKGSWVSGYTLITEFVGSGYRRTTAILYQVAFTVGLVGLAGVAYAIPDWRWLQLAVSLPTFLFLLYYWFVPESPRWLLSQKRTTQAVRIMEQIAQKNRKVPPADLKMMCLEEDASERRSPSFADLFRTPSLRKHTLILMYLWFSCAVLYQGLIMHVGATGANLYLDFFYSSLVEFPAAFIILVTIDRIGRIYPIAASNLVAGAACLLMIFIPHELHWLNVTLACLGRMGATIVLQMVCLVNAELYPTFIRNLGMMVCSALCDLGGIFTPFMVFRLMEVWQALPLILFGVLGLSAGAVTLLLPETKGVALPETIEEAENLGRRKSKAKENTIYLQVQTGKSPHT
Procedure, shortened: (§1)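 HEK293 cells stably carrying full-length mouse Oct1 cDNA in pcDNA5/FRT, selected with hygromycin B; the human OCT1 line's construct is not described. Cells grown in DMEM H21 with 10% FBS at 37°C, 5% CO2. Exposed to 10 μM test compound in serum-free medium for 1 h, then washed 3× with ice-cold PBS. Digested in 70% nitric acid at 65°C for ≥2.5 h. Pt measured by ICP-MS, normalised to BCA protein.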

human OCT1 = molecular target: T2, human OCT1 (Homo sapiens, UniProt O15245); test: Cellular accumulation of platinum in HEK-hOCT1 cells; assay type: in vitro ADME; conditions: 10 μM, 1 h
T2 sequence (O15245 1-554): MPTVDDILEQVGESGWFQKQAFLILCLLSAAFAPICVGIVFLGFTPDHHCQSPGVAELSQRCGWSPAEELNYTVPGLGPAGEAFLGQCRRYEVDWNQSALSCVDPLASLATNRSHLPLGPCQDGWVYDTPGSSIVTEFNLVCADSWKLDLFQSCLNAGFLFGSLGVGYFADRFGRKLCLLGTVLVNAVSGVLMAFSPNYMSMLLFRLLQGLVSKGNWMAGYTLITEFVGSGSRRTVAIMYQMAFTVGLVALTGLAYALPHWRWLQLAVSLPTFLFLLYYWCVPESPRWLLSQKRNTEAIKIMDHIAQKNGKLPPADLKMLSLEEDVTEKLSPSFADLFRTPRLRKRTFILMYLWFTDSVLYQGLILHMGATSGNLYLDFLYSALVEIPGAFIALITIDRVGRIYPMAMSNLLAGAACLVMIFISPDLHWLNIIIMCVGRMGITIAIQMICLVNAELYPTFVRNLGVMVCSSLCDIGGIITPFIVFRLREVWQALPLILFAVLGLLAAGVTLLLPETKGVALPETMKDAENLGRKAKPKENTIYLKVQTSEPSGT
Procedure, shortened: as §1

HEK-MOCK cells = test: Cellular accumulation of platinum in HEK-MOCK cells; assay type: in vitro ADME, human; conditions: 10 μM, 1 h
Procedure, shortened: as §1

[1] = tested on: primary mouse hepatocytes; assay type: in vitro ADME
genomic DNA = test: Platinum-DNA adduct formation in primary mouse hepatocytes; assay type: cell-based
Procedure, shortened: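 Attached wild-type or Oct1-/- mouse hepatocytes were exposed to 10 μM test compound for 1 h at 37°C in serum-free medium, with or without OCT1 inhibitor. Cells were then washed with ice-cold PBS. Genomic DNA was kit-purified. DNA-bound Pt was measured by ICP-MS, and DNA by A260 from the same preparation. Adduct level expressed as pmol Pt/μg DNA.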

[2] = Plasma platinum pharmacokinetics in Oct1+/+ and Oct1-/- mice; assay type: in vivo, mouse; conditions: single i.v. 8 mg/kg
Procedure, shortened: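 Male FVB Oct1+/+ and Oct1-/- mice (8 weeks) received a single tail-vein dose of 8 mg/kg in saline. Heparinised plasma was taken by heart puncture at 15 and 30 min and at 1, 2, 3, 4, 8, 10, 24 and 48 h. Total Pt in 5 μl plasma and in urine was measured by ICP-MS. Parameters (Vss, CL, renal CL) came from two-compartment analysis.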

Oct1+/+ and Oct1-/- mice = test: Toxicity study of CDPCP in Oct1+/+ and Oct1-/- mice; assay type: in vivo, mouse; conditions: for Kidney histopathological examination (affected/examined animals) / Liver histopathological examination (affected/examined animals): 24 hr after third i.v. dose; for liver-to-body-weight ratio increase compared with saline-treated mice: 120 mg/kg reduced to 90 mg/kg
Procedure, shortened: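 Male Oct1+/+ and Oct1-/- mice (8 weeks, ≥9 per group) were randomised to saline or test compound. Dosing was by tail vein once weekly ×3 (120 mg/kg initially, later 90 mg/kg). Body weight was recorded three times weekly. Mice were fasted ≥16 h and killed under isoflurane 24 h after the last dose. Measures: serum ALT/AST/ALKP and liver weight. Liver and kidney were fixed in 4% paraformaldehyde, paraffin-embedded and H&E stained; affected/examined animals were counted.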

Kim-1 = test: Renal Kim-1 mRNA by qRT-PCR in the CDPCP toxicity study; assay type: in vivo, mouse; conditions: i.v. once weekly for 3 weeks
Procedure, shortened: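 Same weekly ×3 tail-vein regimen with saline controls; kidneys were harvested 24 h after the last dose. Kidney RNA was extracted with Trizol and DNase I-treated, then reverse-transcribed. Taqman qRT-PCR for Kim-1 used GAPDH as internal control: 95°C 20 s, then 40 cycles of 95°C 3 s and 60°C 30 s. Results expressed as fold over saline.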

[3] = hepatocytes from Oct1 wild-type mice, disopyramide 150 μM
[4] = Oct1+/+ mice, i.v. once weekly for 3 weeks
[5] = Oct1-/- mice, i.v. once weekly for 3 weeks

[NH3+][Pt-2]([NH3+])([Cl])[n+]1ccccc1 (stereo not drawn) [CDPCP, cis-diammine(pyridine)chloroplatinum(II)]
uptake of platinum (mouse Oct1; HEK-mOct1 cells): 1470 ± 66.6 pmol/mg protein/hr
uptake of platinum, fold greater than in HEK-MOCK cells (mouse Oct1; HEK-mOct1 vs HEK-MOCK): 53 fold
uptake of platinum (human OCT1): 852 ± 135 pmol/mg protein/hr
uptake of platinum (HEK-MOCK cells): 27.4 ± 7.43 pmol/mg protein/hr
hepatocellular uptake, wild-type as fold of Oct1-/- ([1]; 10 μM, 1 hr): 2.9 fold
hepatocellular uptake ([1]; hepatocytes from Oct1-/- mice, 10 μM, 1 hr): 87.8 ± 7.61 pmol/mg protein/hr
hepatocellular uptake ([1]; hepatocytes from Oct1-/- mice, 10 μM, 1 hr, co-incubation with disopyramide 150 μM): 95.8 ± 17.6 pmol/mg protein/hr
hepatocellular uptake ([1]; hepatocytes from Oct1 wild-type mice, 10 μM, 1 hr): 251 ± 94.6 pmol/mg protein/hr
hepatocellular uptake ([1]; hepatocytes from Oct1 wild-type mice, 10 μM, 1 hr, co-incubation with disopyramide 150 μM): 55.9 ± 1.41 pmol/mg protein/hr
fold decrease in platinum uptake by disopyramide [1, 3]: 4.5 fold
platinum-DNA adduct level, fold greater in wild-type than Oct1-/- (genomic DNA; 10 μM, 1 h): 2.4 fold
platinum-DNA adduct level (genomic DNA; hepatocytes from Oct1-/- mice, 10 μM, 1 h): 0.0351 ± 0.00344 pmol/μg DNA
platinum-DNA adduct level (genomic DNA; hepatocytes from Oct1-/- mice, 10 μM, 1 h, disopyramide 150 μM): 0.0338 ± 0.00798 pmol/μg DNA
platinum-DNA adduct level (genomic DNA; hepatocytes from Oct1 wild-type mice, 10 μM, 1 h): 0.0857 ± 0.0232 pmol/μg DNA
platinum-DNA adduct level (genomic DNA; hepatocytes from Oct1 wild-type mice, 10 μM, 1 h, disopyramide 150 μM): 0.0233 ± 0.00847 pmol/μg DNA
fold decrease in platinum-DNA adduct formation by disopyramide (genomic DNA; [3]): 3.7 fold
contribution of renal clearance to total clearance of platinum from plasma ([2]; both Oct1+/+ and Oct1-/- mice): about 50%
volume of distribution, Oct1 wild-type as fold of Oct1-/- [2]: 1.77 fold
Kidney histopathological examination (affected/examined animals) (Oct1+/+ and Oct1-/- mice; OCT1+/+ mice): Normal (4/4)
Liver histopathological examination (affected/examined animals) (Oct1+/+ and Oct1-/- mice; OCT1+/+ mice): Severe swollen hepatocytes (3/4); Mild swollen hepatocytes(1/4)
Kidney histopathological examination (affected/examined animals) (Oct1+/+ and Oct1-/- mice; OCT1-/- mice): Kidney tube protein contents (3/4); kidney hyaline necrosis (1/4)
Liver histopathological examination (affected/examined animals) (Oct1+/+ and Oct1-/- mice; OCT1-/- mice): Mild swollen hepatocytes(1/4)
serum BUN levels vs saline (Oct1+/+ and Oct1-/- mice; Oct1+/+ mice): significantly reduced
actual liver weight (Oct1+/+ and Oct1-/- mice; [4]): 1.23 g
liver-to-body-weight ratio increase compared with saline-treated mice (Oct1+/+ and Oct1-/- mice; [4]): 28.8%
serum glucose levels (Oct1+/+ and Oct1-/- mice; Oct1+/+ mice, vs saline): significant increase
total serum protein levels (Oct1+/+ and Oct1-/- mice; Oct1+/+ mice, vs saline): significant decrease
serum BUN vs saline (Oct1+/+ and Oct1-/- mice; Oct1-/- mice): not affected
actual liver weight (Oct1+/+ and Oct1-/- mice; [5]): 1.02 g
liver-to-body-weight ratio increase compared with saline-treated mice (Oct1+/+ and Oct1-/- mice; [5]): 14.7%
serum creatinine levels vs saline (Oct1+/+ and Oct1-/- mice; both Oct1+/+ and Oct1-/- mice): not significantly different
dose resulting in significant changes in body weight, liver-to-body-weight ratio, liver function and hematology (Oct1+/+ and Oct1-/- mice; dose-range finding toxicity study): ≥ 90 mg/kg
histological examination of intestine (Oct1+/+ and Oct1-/- mice; either Oct1+/+ or Oct1-/- mice): no signs of intestinal toxicity
activities of ALT, AST and ALKP (Oct1+/+ and Oct1-/- mice; either Oct1+/+ or Oct1-/- mice, i.v. once weekly for 3 weeks): not affected
body weight loss in Oct1-/- mice compared with Oct1+/+ mice (Oct1+/+ and Oct1-/- mice; i.v. once weekly for 3 weeks): much greater
ALT (Oct1+/+ and Oct1-/- mice; wild-type mice, 120 mg/kg, dose-finding studies (data not shown)): significant increases
renal mRNA levels of Kim-1, fold over saline control (Kim-1; Oct1+/+ mice): 19.3 fold
renal mRNA levels of Kim-1, fold over saline control (Kim-1; Oct1-/- mice): 117 fold
